From ChEMBL document CHEMBL4811233, “Synthesis, Structure-Activity Relationships, and Antiviral Activity of Allosteric Inhibitors of Flavivirus NS2B-NS3 Protease” (J Med Chem, 2021) come the findings set out here.

In one data set the target is Nonstructural protein 3 (Zika virus, UniProt A0A024AXB9). Briefly: Inhibition Zika virus NS2B (47 to 95 residues)/NS3 (1 to 170 residues) protease expressed in Escherichia coli BL21 using 7-amino-4-methylcoumarin as substrate by fluorescence assay. The gist of the method: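 Single-chain NS2B(47–95)–Gly4-Ser-Gly4–NS3(1–170) enzyme at 1 nM in 20 mM HEPES pH 7.3 with 0.05% Triton X-100. Compound (1 nM–10 µM, triplicate) is preincubated 10 min before adding Bz-Nle-Lys-Lys-Arg-AMC at 20 µM. Fluorescence (Ex 360/Em 460 nm) is read every 30 s. IC50 comes from dose-response fitting of initial velocities, 3 independent experiments with SD.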

Data set [1] deals with Genome polyprotein (dengue virus type 2, UniProt P29990). Briefly: Inhibition Dengue serotype-2 NS3B/NS3 protease using 7-amino-4-methylcoumarin as substrate by fluorescence assay.
For data set [2], the target named is Genome polyprotein (West Nile virus, UniProt P06935). Nature of the data set: Inhibition West Nile virus NS3B/NS3 protease using 7-amino-4-methylcoumarin as substrate by fluorescence assay.
The subject of a further data set is U-87 MG. Nature of the data set: Cytotoxicity against human U87 cells assessed as inhibition of proliferation at 10 uM by MTT assay. In kind it is cell-based. The note with it: u-87mg atcc.
The next data set relates to Vero. Nature of the data set: Cytotoxicity against African green monkey Vero cells assessed as inhibition of proliferation at 10 uM by MTT assay. The format is cell-based. The note with it: chlorocebus sabaeus.

Chain of Genome polyprotein (West Nile virus, UniProt P06935) (P06935 1371-1501 limits assumed): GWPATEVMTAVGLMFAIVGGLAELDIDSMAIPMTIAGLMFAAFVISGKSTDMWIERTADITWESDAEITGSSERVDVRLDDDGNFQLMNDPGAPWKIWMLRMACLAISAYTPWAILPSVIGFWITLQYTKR
Chain of Genome polyprotein (West Nile virus, UniProt P06935) (P06935 1502-2120 limits assumed): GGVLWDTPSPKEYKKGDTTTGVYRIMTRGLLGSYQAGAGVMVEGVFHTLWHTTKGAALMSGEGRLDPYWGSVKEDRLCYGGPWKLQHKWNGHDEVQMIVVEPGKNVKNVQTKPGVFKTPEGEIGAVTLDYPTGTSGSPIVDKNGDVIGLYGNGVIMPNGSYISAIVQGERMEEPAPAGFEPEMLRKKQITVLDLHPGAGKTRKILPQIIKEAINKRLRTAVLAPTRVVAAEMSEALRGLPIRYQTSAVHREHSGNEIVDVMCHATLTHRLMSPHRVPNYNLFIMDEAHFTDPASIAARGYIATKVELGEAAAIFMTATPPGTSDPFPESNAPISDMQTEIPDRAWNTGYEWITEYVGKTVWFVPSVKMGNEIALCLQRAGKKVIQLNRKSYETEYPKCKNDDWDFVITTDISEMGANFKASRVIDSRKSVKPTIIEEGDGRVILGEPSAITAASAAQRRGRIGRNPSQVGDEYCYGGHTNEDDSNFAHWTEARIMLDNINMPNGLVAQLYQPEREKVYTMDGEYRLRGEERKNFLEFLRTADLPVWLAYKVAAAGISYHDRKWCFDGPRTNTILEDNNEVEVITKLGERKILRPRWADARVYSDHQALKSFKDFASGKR
Chain of Nonstructural protein 3 (A0A024AXB9 whole entry, the tested form may be a part): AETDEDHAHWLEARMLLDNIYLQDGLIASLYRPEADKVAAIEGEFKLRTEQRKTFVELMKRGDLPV
Chain of Genome polyprotein (dengue virus type 2, UniProt P29990) (P29990 1346-1475 limits assumed): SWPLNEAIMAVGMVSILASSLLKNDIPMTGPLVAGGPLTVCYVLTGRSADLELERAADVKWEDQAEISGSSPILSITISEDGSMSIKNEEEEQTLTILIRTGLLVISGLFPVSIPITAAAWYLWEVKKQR
Chain of Genome polyprotein (dengue virus type 2, UniProt P29990) (P29990 1476-2093 limits assumed): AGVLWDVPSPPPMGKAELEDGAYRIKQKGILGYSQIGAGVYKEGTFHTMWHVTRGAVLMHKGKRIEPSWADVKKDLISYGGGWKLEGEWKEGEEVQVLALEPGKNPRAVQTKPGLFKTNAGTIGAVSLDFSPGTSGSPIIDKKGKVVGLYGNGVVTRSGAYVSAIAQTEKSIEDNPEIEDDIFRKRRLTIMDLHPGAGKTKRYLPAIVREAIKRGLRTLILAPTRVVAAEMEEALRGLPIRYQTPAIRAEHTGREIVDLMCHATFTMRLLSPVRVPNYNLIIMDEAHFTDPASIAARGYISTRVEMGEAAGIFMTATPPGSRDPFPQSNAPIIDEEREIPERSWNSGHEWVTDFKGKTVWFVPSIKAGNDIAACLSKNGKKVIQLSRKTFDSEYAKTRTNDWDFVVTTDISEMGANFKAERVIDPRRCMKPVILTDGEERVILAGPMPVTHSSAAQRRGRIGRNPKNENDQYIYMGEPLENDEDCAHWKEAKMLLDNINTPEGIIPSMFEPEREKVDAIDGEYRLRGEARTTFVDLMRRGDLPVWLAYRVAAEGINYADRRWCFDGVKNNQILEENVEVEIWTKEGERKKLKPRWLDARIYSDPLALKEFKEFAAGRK

On Nonstructural protein 3, `NCc1ccc(-c2ncc(OCC3CCNCC3)nc2-c2ccc(-n3ccnn3)cc2)cc1` returned a 50% inhibitory concentration (IC50) greater than 10 µM. Consider `Ic1ccc(-c2ncc(OCCCC3CCNCC3)nc2-c2ccc(I)cc2)cc1`, for which the IC50 against Nonstructural protein 3 is greater than 10 µM. Turning to `c1cc(-c2ccc(-c3ncc(OCC4CCNCC4)nc3-c3ccc(-c4ccsc4)cc3)cc2)cs1`, the half-inhibitory concentration (IC50) is 3.6 µM at Genome polyprotein [1], 1.4 µM against Nonstructural protein 3 and 6.6 µM on Genome polyprotein [2]. For `Cc1cc(CN)ccc1-c1ncc(OCC2CCNCC2)nc1-c1ccc(CN)cc1C` the same measures were 6.3 µM, 2.1 µM and 3.6 µM.

On Nonstructural protein 3, `NCCCOc1cnc(-c2ccc(CN)cc2)c(-c2ccc(-c3ccoc3)cc2)n1` yielded an IC50 of 1.3 µM.

On to `NCc1cccc(-c2ncc(OCC3CCNCC3)nc2-c2ccc(-c3ccoc3)cc2)c1`, for which the half-maximal inhibitory concentration (IC50) against Nonstructural protein 3 came out at 2.9 µM.

In the case of `NCc1ccc(-c2nc(OCCN3CCNCC3)cnc2-c2ccc(-c3ccoc3)cc2)cc1`, the IC50 on Nonstructural protein 3 came to 1.8 µM. `OCc1ccc(-c2ncc(OCC3CCNCC3)nc2-c2ccc(CO)cc2)cc1` displayed a concentration for half-maximal inhibition (IC50) against Nonstructural protein 3 of 0.51 µM. In the case of `NCc1ccc(-c2ncc(NCC3CCNCC3)nc2-c2ccc(-c3ccoc3)cc2F)cc1`, at Nonstructural protein 3, the half-inhibitory concentration (IC50) amounted to 2.3 µM. As for `COc1cc(-c2ncc(OCC3CCNCC3)nc2-c2ccc(-c3ccsc3)cc2)ccc1C(N)=O`, on Nonstructural protein 3, 4.7 µM corresponded to half-maximal inhibition (IC50). `Cc1noc(C)c1-c1nc(OCC2CCNCC2)cnc1-c1ccc(CN)cc1`: the IC50 at Nonstructural protein 3 was determined as 11.1 µM. At Nonstructural protein 3, `N#Cc1cc(-c2nc(OCC3CCNCC3)cnc2-c2ccc(CN)cc2)ccc1-c1ccoc1` had a half-inhibitory concentration (IC50) of 1.8 µM. Moreover, the Activity result with U-87 MG and with Vero was “Non-Toxic” in each case. With `COc1cc(-c2ccoc2)ccc1-c1nc(OCC2CCNCC2)cnc1-c1ccc(CN)cc1`, the half-inhibitory concentration (IC50) on Nonstructural protein 3 was found to be 1.9 µM. Also, the Activity result in the data set with U-87 MG and with Vero was “Non-Toxic” throughout. In the case of `NCc1ccc(-c2ncc(OCC3CCNCC3)nc2-c2ccc(-c3ccoc3)cc2F)cc1`, on Nonstructural protein 3, the IC50 is 8.4 µM. Besides, the Activity entry in the data set with U-87 MG and with Vero was “Non-Toxic” in each case. The molecule `NCc1ccc(-c2ncc(OC3CCNCC3)nc2-c2ccc(-c3ccoc3)cc2)cc1` registered a concentration for half-maximal inhibition (IC50) at Nonstructural protein 3 of 1.6 µM.

Consider `NCc1ccc(-c2ncc(OCC3CCNCC3)nc2-c2ccc(-n3cc(CO)nn3)cc2)cc1`, for which, on Nonstructural protein 3, the IC50 is greater than 10 µM.

Consider `NCc1ccc(-c2ccc(NCC3CCNCC3)nc2-c2ccc(CN)cc2)cc1`, for which, at Nonstructural protein 3, the IC50 was found to be 3.7 µM. Regarding `NCc1ccc(-c2cc(CNCC3CCNCC3)sc2-c2ccc(CN)cc2)cc1`, the IC50 on Nonstructural protein 3 was 10.7 µM; against Genome polyprotein [2], greater than 50 µM. Turning to `NCc1ccc(-c2ncc(OCCC3CCNCC3)nc2-c2ccc(-c3ccoc3)cc2)cc1`, the IC50 against Nonstructural protein 3 turned out to be 1.3 µM.

For `NCc1ccc(-c2ncc(OCC3CCNCC3)nc2-c2ccc(C(=O)N3CCOCC3)cc2)cc1`, the IC50 on Nonstructural protein 3 is greater than 10 µM. For the same molecule, the Activity entry in the data set on U-87 MG and with Vero was “Non-Toxic” in each case. `NCc1ccc(-c2ncc(OCC3CCNCC3)nc2-c2ccc(N3CCCCC3)cc2)cc1` had an IC50 against Nonstructural protein 3 greater than 10 µM. The Activity entry with U-87 MG and with Vero was “Non-Toxic” each time.

The molecule `c1cc(-c2ccc(-c3ncc(OCC4CCNCC4)nc3-c3ccc(-c4ccoc4)cc3)cc2)co1` had a 50% inhibitory concentration (IC50) against Nonstructural protein 3 of 1 µM. `NCc1ccc(-c2ncc(OCC3CCNCC3)nc2-c2ccc(CN)cc2)cc1` returned an IC50 against Nonstructural protein 3 of 0.62 µM. Turning to `Cc1cc(CN)ccc1-c1ncc(OCC2CCNCC2)nc1-c1ccc(-c2ccoc2)cc1`, on Nonstructural protein 3, inhibition was half-maximal at 2.6 µM (IC50). `NCc1ccc(-c2ncc(OCCC3CCNCC3)nc2-c2ccc(CN)cc2)cc1` displayed an IC50 on Nonstructural protein 3 greater than 10 µM. At Nonstructural protein 3, `OCc1ccc(-c2ncc(OCCC3CCNCC3)nc2-c2ccc(CO)cc2)cc1` showed an IC50 of 2.1 µM. For `NCc1ccc(-c2ncc(OCc3ccccc3)nc2-c2ccc(-c3ccoc3)cc2)cc1`, the IC50 against Nonstructural protein 3 was found to be 3.2 µM.

In the case of `CN(C)Cc1ccc(-c2nc(OCC3CCNCC3)cnc2-c2cccnc2)cc1`, the concentration for half-maximal inhibition (IC50) against Nonstructural protein 3 was 9.9 µM. As to `NCc1ccc(-c2ncc(OCC3CCNCC3)nc2-c2ccc(N3CCOCC3)cc2)cc1`, at Nonstructural protein 3, the IC50 was greater than 10 µM. Besides, the Activity result with U-87 MG and with Vero was “Non-Toxic” each time.

With `NCc1ccc(-c2nc(OCC3CCNCC3)cnc2-c2ccc(O)cc2)cc1`, the half-inhibitory concentration (IC50) against Nonstructural protein 3 was 8.1 µM. Same read-out and setting: the result for `NCc1ccc(-c2ncc(NCC3CCNCC3)nc2C(=O)Nc2ccc(-c3ccoc3)cc2)cc1` reads 1.1 µM.

Molecule `NCc1ccc(-c2ncc(OCC3CCNCC3)nc2-c2ccc(C3=CCNCC3)cc2)cc1` registered a half-inhibitory concentration (IC50) on Nonstructural protein 3 of 2.9 µM. The Activity result with U-87 MG and in the data set with Vero was “Non-Toxic” in each case. In the case of `COc1cc(CN)ccc1-c1nc(OCC2CCNCC2)cnc1-c1ccncc1`, at Nonstructural protein 3, half-maximal inhibition (IC50) was put at 3.5 µM. Regarding `NCc1ccc(-c2nc(N3CC[C@H](N)C3)c3nccn3c2-c2ccc(CN)cc2)cc1`, the IC50 against Nonstructural protein 3 is 19.3 µM. The molecule `NCc1ccc(-c2nc(N3CCC[C@@H](N)C3)c3nccn3c2-c2ccc(CN)cc2)cc1` had an IC50 on Nonstructural protein 3 of 3.5 µM. `CN(C)Cc1ccc(-c2ncc(OCC3CCNCC3)nc2-c2ccc(-c3ccoc3)cc2)cc1` yielded an IC50 against Nonstructural protein 3 of 6.1 µM. `NCc1ccc(-c2nc(OCCC3CCNCC3)cnc2-c2ccncc2)cc1`: inhibition against Nonstructural protein 3 was half-maximal at 1.7 µM (IC50). `NCc1ccc(-c2ncc(OCC3CCNCC3)nc2-c2ccc(C3CCOC3)cc2)cc1` (stereo unspecified) came in with a 50% inhibitory concentration (IC50) against Nonstructural protein 3 of 0.59 µM. In addition, the Activity entry with U-87 MG and in the data set with Vero was “Non-Toxic” each time. The molecule `NC(=O)c1ccc(-c2ncc(OCC3CCNCC3)nc2-c2ccc(-c3ccoc3)cc2)cc1F` registered a concentration for half-maximal inhibition (IC50) against Nonstructural protein 3 of 2.3 µM.

On Nonstructural protein 3, `NCc1ccc(-c2ncc(OCC3CCNCC3)nc2-c2ccc(-c3ccoc3)cc2CO)cc1` gave an IC50 greater than 10 µM. In addition, the Activity entry in the data set on U-87 MG and in the data set on Vero was “Non-Toxic” each time.

Turning to `NCc1ccc(-c2ncc(OCCN3CCNCC3)nc2-c2ccc(CN)cc2)cc1`, at Nonstructural protein 3, the half-inhibitory concentration (IC50) was greater than 10 µM. In turn, `CN(C)Cc1ccc(-c2nc(OCC3CCNCC3)cnc2-c2ccc(O)cc2)cc1` came in with a half-maximal inhibitory concentration (IC50) against Nonstructural protein 3 of 20.5 µM. Same read-out and setting: the result for `Ic1ccc(-c2ncc(OCC3CCNCC3)nc2-c2ccc(I)cc2)cc1` reads 0.52 µM; that for `NCc1ccc(-c2ncc(OCC3CCNCC3)nc2-c2ccc(CN)c(F)c2)cc1`, greater than 50 µM. Turning to `NCc1ccc(-c2ncc(OCC3CCNCC3)nc2-c2cccc(C3CCOC3)c2)cc1` (stereo unspecified), the IC50 against Nonstructural protein 3 is greater than 10 µM. Besides, the Activity entry in the data set with U-87 MG and with Vero was “Non-Toxic” each time. For the molecule `CN(C)Cc1ccc(-c2ncc(OCC3CCNCC3)nc2-c2ccc(CN(C)C)cc2)cc1`, half-maximal inhibition against Nonstructural protein 3 (IC50) required 0.39 µM. At Nonstructural protein 3, `NCc1ccc(-c2nc(OCC3CCNCC3)c3nccn3c2-c2ccc(CN)cc2)cc1` displayed a half-maximal inhibitory concentration (IC50) of 9.3 µM. As to `NCc1ccc(-c2ncc(OCC3CCNCC3)nc2-c2ccc(C(=O)N3CCCCC3)cc2)cc1`, half-maximal inhibition at Nonstructural protein 3 (IC50) was put at 3.5 µM. For the same molecule, the Activity result in the data set with U-87 MG and in the data set with Vero was “Non-Toxic” in each case. On Nonstructural protein 3, `NCc1ccc(-c2nc(N)c(OCC3CCNCC3)nc2-c2ccc(CN)cc2)cc1` returned a concentration for half-maximal inhibition (IC50) of 2.1 µM. `CC(=O)OCc1ccc(-c2ncc(OCC3CCNCC3)nc2-c2ccc(COC(C)=O)cc2)cc1` displayed an IC50 on Nonstructural protein 3 greater than 10 µM. In turn, `NCc1ccc(-c2ncc(OCC3CCNCC3)nc2-c2ccc(C3CCNCC3)cc2)cc1` yielded an IC50 against Nonstructural protein 3 of 3.1 µM. The Activity entry with U-87 MG and in the data set on Vero was “Non-Toxic” throughout.

At Nonstructural protein 3, `CC(=O)NCc1ccc(-c2ncc(OCC3CCNCC3)nc2-c2ccc(CNC(C)=O)cc2)cc1` showed an IC50 greater than 10 µM. Molecule `CC(=O)NCc1ccc(-c2ncc(OCC3CCNCC3)nc2-c2ccc(CN)cc2)cc1` showed a half-maximal inhibitory concentration (IC50) against Nonstructural protein 3 of 30 µM. `NCc1ccc(-c2ncc(OCC3CCNCC3)nc2-c2ccc(C3CCCCC3)cc2)cc1`: at Nonstructural protein 3, the IC50 amounted to 16.2 µM. The Activity result in the data set on U-87 MG and with Vero was “Non-Toxic” in each case.

`CN(C)Cc1ccc(-c2nc(OCC3CCNCC3)cnc2-c2ccc(-c3ccoc3)cc2)cc1` returned an IC50 at Nonstructural protein 3 of 1.8 µM.

`NCc1ccc(-c2ncc(OCC3CCNCC3)nc2-c2cccc3[nH]cnc23)cc1` displayed a 50% inhibitory concentration (IC50) against Nonstructural protein 3 of 1.6 µM. Regarding `Cc1noc(C)c1-c1ccc(-c2nc(OCC3CCNCC3)cnc2-c2ccc(CN)cc2)cc1`, the half-maximal inhibitory concentration (IC50) against Nonstructural protein 3 was greater than 10 µM. As for `COc1cc(-c2nc(OCC3CCNCC3)cnc2-c2ccc(CN)cc2)ccc1-c1ccoc1`, at Nonstructural protein 3, the IC50 is 8 µM. Besides, the Activity result in the data set with U-87 MG and in the data set on Vero was “Non-Toxic” in each case. Molecule `ONCc1ccc(-c2ncc(OCC3CCNCC3)nc2-c2ccc(-c3ccoc3)cc2)cc1` came in with an IC50 against Nonstructural protein 3 of 1.2 µM. On Nonstructural protein 3, `NCc1ccc(-c2ncc(OCC3CCNCC3)nc2-c2ccc(N3CCCC3)cc2)cc1` displayed an IC50 of 2.5 µM. The Activity result in the data set on U-87 MG and with Vero was “Non-Toxic” throughout. The molecule `Cc1cc(-c2nc(OCC3CCNCC3)cnc2-c2ccc(CN)cc2)ccc1-c1ccoc1` showed an IC50 against Nonstructural protein 3 of 10.6 µM. In addition, the Activity entry with U-87 MG and in the data set with Vero was “Non-Toxic” throughout. Take `Cc1cc(-c2ccoc2)ccc1-c1nc(OCC2CCNCC2)cnc1-c1ccc(CN)cc1`: inhibition at Nonstructural protein 3 was half-maximal at 17.1 µM (IC50). The Activity entry in the data set with U-87 MG and in the data set with Vero was “Non-Toxic” throughout. At Nonstructural protein 3, `NCc1ccc(-c2nc(OCC3CCNCC3)cnc2-c2ccncc2)cc1` showed an IC50 of 0.32 µM. The same measure, in the same setting: for `CNCCOc1cnc(-c2ccc(CN)cc2)c(-c2ccc(-c3ccoc3)cc2)n1` the value was 2.1 µM. On to `NCc1ccc(-c2ncc(OCC3CCNCC3)nc2-c2ccc(C(=O)N3CCCC3)cc2)cc1`, for which it took 13 µM to reach half-maximal inhibition against Nonstructural protein 3 (IC50). Further, the Activity result in the data set with U-87 MG and in the data set with Vero was “Non-Toxic” each time.
